Data as given in ChEMBL document CHEMBL4251593, “Nontoxic combretafuranone analogues with high in vitro antibacterial activity” (Eur J Med Chem, 2018).
Converted amounts (≈) assume the structure as drawn.

How the values were obtained:
[1] = test system: Klebsiella pneumoniae; experiment: Antibacterial activity against Klebsiella pneumoniae HK11750/08 clinical isolate after 48 hrs by microdilution assay; format: functional; conditions: HK11750/08, 48 h
[2] = test system: Staphylococcus aureus; experiment: Antibacterial activity against methicillin-resistant Staphylococcus aureus HK5996/08 clinical isolate after 48 hrs by microdilution assay; format: functional; conditions: HK5996/08, 48 h
[3] = test system: Escherichia coli; experiment: Antibacterial activity against Escherichia coli ATCC 8739 after 48 hrs by microdilution assay; format: functional; conditions: ATCC 8739, 48 h
Method in brief: (§1)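 Broth microdilution in Mueller-Hinton medium buffered to pH 7.4 (±0.2), with DMSO as diluent at no more than 2% final. Compounds were tested as 2-fold serial dilutions from 2000 to 0.488 µmol/l. The inoculum was 0.5 McFarland (1.5×10^8 cfu/ml). Plates were held at 37 °C and read visually at 24 and 48 h. MIC was taken as 95% growth inhibition versus control, determined twice in duplicate.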

[4] = test system: Klebsiella pneumoniae; experiment: Antibacterial activity against Klebsiella pneumoniae HK14368/08 clinical isolate after 24 hrs by microdilution assay; format: functional; conditions: HK14368/08, 24 h
[5] = test system: Staphylococcus epidermidis; experiment: Antibacterial activity against Staphylococcus epidermidis HK6966/08 clinical isolate after 24 hrs by microdilution assay; format: functional; conditions: HK6966/08, 24 h
[6] = test system: Klebsiella pneumoniae; experiment: Antibacterial activity against Klebsiella pneumoniae HK11750/08 clinical isolate after 24 hrs by microdilution assay; format: functional; conditions: HK11750/08, 24 h
[7] = test system: Klebsiella pneumoniae; experiment: Antibacterial activity against Klebsiella pneumoniae HK14368/08 clinical isolate after 48 hrs by microdilution assay; format: functional; conditions: HK14368/08, 48 h
[8] = test system: Staphylococcus aureus; experiment: Antibacterial activity against Staphylococcus aureus ATCC 6538 after 24 hrs by microdilution assay; format: functional; conditions: ATCC 6538, 24 h
[9] = test system: Staphylococcus aureus; experiment: Antibacterial activity against Staphylococcus aureus ATCC 6538 after 48 hrs by microdilution assay; format: functional; conditions: ATCC 6538, 48 h
[10] = test system: Staphylococcus aureus; experiment: Antibacterial activity against methicillin-resistant Staphylococcus aureus HK5996/08 clinical isolate after 24 hrs by microdilution assay; format: functional; conditions: HK5996/08, 24 h
[11] = test system: HL-60; experiment: Induction of apoptosis in human HL60 cells assessed as caspase 3/7 activity after 24 hrs by caspase-glo luminescent assay; format: cell-based; conditions: HL-60, 24 h
Method in brief: (§2)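 Cells were seeded at 500 per well in their growth media and exposed to 12 concentrations from 40 µM to 1 nM, delivered from DMSO, in triplicate. After 24 h, caspase-3/7 activity was read by Caspase-Glo luminescence. Data were normalized and ED50 was fitted by variable-slope nonlinear regression.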

[12] = test system: Enterococcus sp.; experiment: Antibacterial activity against Enterococcus sp. HK14365/08 clinical isolate after 24 hrs by microdilution assay; format: functional; conditions: HK14365/08, 24 h
[13] = test system: PC-3; experiment: Cytotoxicity against human PC3 cells assessed as reduction in cell viability after 48 hrs by ATPlite-based luminescent assay; conditions: PC-3, 48 h
Method in brief: (§3)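 Cells were grown […] with 10% FBS, glutamax, NEAA and pen/strep at 37 °C, 5% CO2. Media were DMEM for RPE-1, HepG2 and BJ (BJ plus 10 ng/ml bFGF), F-12K for PC3, and IMDM for K562/HL-60. Cells were seeded at 500 per well and dosed from DMSO at 12 concentrations, 40 µM to 1 nM, in triplicate. After 48 h, intracellular ATP was read by luminescence. ED50 was obtained by variable-slope nonlinear regression.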

[14] = test system: Escherichia coli; experiment: Antibacterial activity against Escherichia coli ATCC 8739 after 24 hrs by microdilution assay; format: functional; conditions: ATCC 8739, 24 h; method in brief: as §1
[15] = test system: TERT-RPE1; experiment: Cytotoxicity against human RPE1 cells assessed as reduction in cell viability after 48 hrs by ATPlite-based luminescent assay; conditions: RPE-1, 48 h; method in brief: as §3
[16] = test system: MCF7; experiment: Cytotoxicity against human MCF7 cells assessed as reduction in cell viability after 48 hrs by ATPlite-based luminescent assay; conditions: MCF7, 48 h
[17] = test system: Enterococcus sp.; experiment: Antibacterial activity against Enterococcus sp. HK14365/08 clinical isolate after 48 hrs by microdilution assay; format: functional; conditions: HK14365/08, 48 h
[18] = test system: HepG2; experiment: Induction of apoptosis in human HepG2 cells assessed as caspase 3/7 activity after 24 hrs by caspase-glo luminescent assay; format: cell-based; conditions: HepG2, 24 h; method in brief: as §2
[19] = test system: PC-3; experiment: Induction of apoptosis in human PC3 cells assessed as caspase 3/7 activity after 24 hrs by caspase-glo luminescent assay; format: cell-based; conditions: PC-3, 24 h; method in brief: as §2
[20] = test system: Pseudomonas aeruginosa; experiment: Antibacterial activity against Pseudomonas aeruginosa ATCC 9027 after 24 hrs by microdilution assay; format: functional; conditions: ATCC 9027, 24 h; method in brief: as §1
[21] = test system: HepG2; experiment: Cytotoxicity against human HepG2 cells assessed as reduction in cell viability after 48 hrs by ATPlite-based luminescent assay; conditions: HepG2, 48 h; method in brief: as §3
[22] = test system: BJ; experiment: Cytotoxicity against human BJ cells assessed as reduction in cell viability after 48 hrs by ATPlite-based luminescent assay; method in brief: as §3
[23] = test system: Staphylococcus epidermidis; experiment: Antibacterial activity against Staphylococcus epidermidis HK6966/08 clinical isolate after 48 hrs by microdilution assay; format: functional; conditions: HK6966/08, 48 h
[24] = test system: K562; experiment: Induction of apoptosis in human K562 cells assessed as caspase 3/7 activity after 24 hrs by caspase-glo luminescent assay; format: cell-based; conditions: K562, 24 h; method in brief: as §2
[25] = test system: Pseudomonas aeruginosa; experiment: Antibacterial activity against Pseudomonas aeruginosa ATCC 9027 after 48 hrs by microdilution assay; format: functional; conditions: ATCC 9027, 48 h; method in brief: as §1
[26] = test system: TERT-RPE1; experiment: Induction of apoptosis in human RPE1 cells assessed as caspase 3/7 activity after 24 hrs by caspase-glo luminescent assay; format: cell-based; conditions: RPE-1, 24 h; method in brief: as §2
[27] = test system: HL-60; experiment: Cytotoxicity against human HL60 cells assessed as reduction in cell viability after 48 hrs by ATPlite-based luminescent assay; conditions: HL-60, 48 h; method in brief: as §3
[28] = test system: K562; experiment: Cytotoxicity against human K562 cells assessed as reduction in cell viability after 48 hrs by ATPlite-based luminescent assay; conditions: K562, 48 h; method in brief: as §3

Compound	MIC95 [1] [µM]	MIC95 [2] [µM]	MIC95 [3] [µM]	MIC95 [4] [µM]	MIC95 [5] [µM]	MIC95 [6] [µM]	MIC95 [7] [µM]	MIC95 [8] [µM]	MIC95 [9] [µM]	MIC95 [10] [µM]	IC50 [11] [µM]	MIC95 [12] [µM]	IC50 [13] [µM]	MIC95 [14] [µM]	IC50 [15] [µM]	IC50 [16] [µM]	MIC95 [17] [µM]	IC50 [18] [µM]	IC50 [19] [µM]	MIC95 [20] [µM]	further results
COc1ccc(C2=C(c3c(Cl)cccc3Cl)C(=O)OC2)cc1	> 500	> 500	> 500	> 500	125 (≈ 41.9 µg/mL)	> 500	> 500	62.5 (≈ 20.9 µg/mL)	125 (≈ 41.9 µg/mL)	> 500	12.5	> 500	> 40	> 500	> 40	> 40	> 500	> 40	> 40	> 500	IC50 [21]: > 40 µM; IC50 [22]: > 40 µM; MIC95 [23]: 250 µM (≈ 83.8 µg/mL); IC50 [24]: 16.2 µM; MIC95 [25]: > 500 µM; IC50 [26]: > 40 µM; IC50 [27]: 15.1 µM; IC50 [28]: 14.4 µM
Cc1ccc(C2=C(c3ccc(Br)cc3)C(=O)OC2)cc1	> 1000	62.5 (≈ 20.6 µg/mL)	> 1000	> 1000	15.6 (≈ 5.14 µg/mL)	> 1000	> 1000	7.81 (≈ 2.57 µg/mL)	15.6 (≈ 5.14 µg/mL)	62.5 (≈ 20.6 µg/mL)	2.77	> 1000	> 40	> 1000	0.97	14.8	> 1000	> 40	> 40	> 1000	IC50 [21]: > 40 µM; IC50 [22]: > 40 µM; MIC95 [23]: 31.2 µM (≈ 10.3 µg/mL); IC50 [24]: 0.29 µM; MIC95 [25]: > 1000 µM; IC50 [26]: 8.16 µM; IC50 [27]: 0.65 µM; IC50 [28]: 0.3 µM
COc1ccc(C2=C(c3ccc4c(c3)OCO4)COC2=O)cc1	> 500	> 500	> 500	> 500	125 (≈ 38.8 µg/mL)	> 500	> 500	7.81 (≈ 2.42 µg/mL)	15.6 (≈ 4.85 µg/mL)	> 500	> 40	> 500	> 40	> 500	> 40	> 40	> 500	> 40	> 40	> 500	IC50 [21]: > 40 µM; IC50 [22]: > 40 µM; MIC95 [23]: 500 µM (≈ 155 µg/mL); IC50 [24]: > 40 µM; MIC95 [25]: > 500 µM; IC50 [26]: > 40 µM; IC50 [27]: 15.5 µM; IC50 [28]: 15.7 µM
COc1ccc(C2=C(c3ccc(Br)cc3)C(=O)OC2)cc1	> 1000	> 1000	> 1000	> 1000	1000 (≈ 345 µg/mL)	> 1000	> 1000	> 1000	> 1000	> 1000	2.18	> 1000	> 40	> 1000	3.35	14.3	> 1000	> 40	> 40	> 1000	IC50 [21]: > 40 µM; IC50 [22]: > 40 µM; MIC95 [23]: > 1000 µM; IC50 [24]: > 40 µM; MIC95 [25]: > 1000 µM; IC50 [26]: 56.4 µM; IC50 [27]: 0.83 µM; IC50 [28]: 0.53 µM
